Source: ChEMBL document CHEMBL4477209, “Indole-2-carboxamide-based MmpL3 Inhibitors Show Exceptional Antitubercular Activity in an Animal Model of Tuberculosis Infection” (J Med Chem, 2016)
≈ marks a conversion by molar mass, not a printed value. Calls of active or inactive are those of the source. The rule behind the calls is not given here.

Experiments:
[1] = system: Mycobacterium tuberculosis H37Rv; assay: Inhibition of MmpL3 in clinical isolates of drug sensitive Mycobacterium tuberculosis H37Rv after 7 to 14 days by alamar blue assay
[2] = molecular target: T1, Aryl hydrocarbon receptor (Homo sapiens, UniProt P35869); assay: Transactivation of AhR (unknown origin) assessed as upregulation of CYP1A2; assay type: ADME
T1 sequence (P35869 whole entry): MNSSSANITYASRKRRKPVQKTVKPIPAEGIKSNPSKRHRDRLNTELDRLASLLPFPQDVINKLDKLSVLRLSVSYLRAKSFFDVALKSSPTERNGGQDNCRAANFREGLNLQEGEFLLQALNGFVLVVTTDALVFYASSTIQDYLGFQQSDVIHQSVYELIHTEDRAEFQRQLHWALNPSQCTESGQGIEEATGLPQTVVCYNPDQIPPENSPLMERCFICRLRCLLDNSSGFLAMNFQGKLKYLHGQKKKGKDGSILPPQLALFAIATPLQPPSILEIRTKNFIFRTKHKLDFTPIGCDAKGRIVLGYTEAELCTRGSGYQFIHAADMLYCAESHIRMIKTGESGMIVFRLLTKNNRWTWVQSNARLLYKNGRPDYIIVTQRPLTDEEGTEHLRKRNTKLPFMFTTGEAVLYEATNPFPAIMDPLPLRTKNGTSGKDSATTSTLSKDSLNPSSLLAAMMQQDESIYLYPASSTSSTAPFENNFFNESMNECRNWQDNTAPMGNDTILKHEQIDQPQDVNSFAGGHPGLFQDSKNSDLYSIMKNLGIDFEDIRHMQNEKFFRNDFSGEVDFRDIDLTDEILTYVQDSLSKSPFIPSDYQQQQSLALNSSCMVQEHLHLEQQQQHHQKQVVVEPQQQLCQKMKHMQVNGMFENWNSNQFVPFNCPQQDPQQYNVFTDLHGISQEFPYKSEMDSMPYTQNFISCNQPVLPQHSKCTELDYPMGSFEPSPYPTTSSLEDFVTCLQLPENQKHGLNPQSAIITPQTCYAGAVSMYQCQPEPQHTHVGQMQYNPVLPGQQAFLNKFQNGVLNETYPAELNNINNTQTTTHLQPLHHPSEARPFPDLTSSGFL
Procedure, shortened: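 Nuclear receptor reporter-gene induction assay, with reporters coupled to PXR, CAR or AhR. Compound was tested at 0.1–1, 3 and 8 μg/mL. Positive controls were rifampin for PXR, CITCO for CAR and 3-methylcholanthrene for AhR.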

[3] = AUMClast in BALB/c mouse plasma at 100 mg/kg administered via oral gavage after 0.25 to 24 hrs by LC-MS analysis; assay type: ADME, organism-based; details: in vivo
Procedure, shortened: (§1)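 Female BALB/c mice (20 g), single oral gavage dose of 100 mg/kg. Cardiac blood and lungs taken at 0, 0.25, 0.5, 1, 2, 4, 8 and 24 h (n = 3 per time point). Plasma separated by centrifugation; lungs bead-beaten in water and supernatant recovered. Drug quantified by LC-MS/MS against an indole-2-carboxamide internal standard. Parameters derived by noncompartmental analysis.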

[4] = Oral bioavailability in BALB/c mouse at 100 mg/kg administered as single dose for 30 to 120 mins followed by Mycobacterium tuberculosis H37Rv addition to compound treated serum incubated for 7 days by alamar blue reagent based serum inhibition titration assay; assay type: ADME, organism-based; details: in vivo
Procedure, shortened: (§2)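 Six-week-old female BALB/c mice (20 g) given one oral dose as suspension in 0.5% CMC in water; isoniazid 10 mg/kg as positive control, vehicle as negative. Serum collected at 30, 60 and 120 min, pooled from three mice per time point, 2-fold serially diluted. 10^4 CFU H37Rv added per well, 7 days at 37 °C. alamarBlue added for 16−18 h, fluorescence read at Ex544/Em590 and plotted against serum titration.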

[5] = system: Mycobacterium tuberculosis; assay: Antimycobacterial activity against Mycobacterium tuberculosis H37Rv grown on serum of 100 mg/kg, po treated BALB/c mouse for 30 to 120 mins assessed as reduction in bacterial growth followed by bacterial addition incubated for 7 days by alamar blue reagent based serum inhibition titration assay; assay type: functional, organism-based; procedure, shortened: as §2
[6] = Mean residence time (last) in BALB/c mouse plasma at 100 mg/kg administered via oral gavage by LC-MS analysis; assay type: ADME, organism-based; procedure, shortened: as §1
[7] = AUClast in BALB/c mouse lung at 100 mg/kg administered via oral gavage after 0.25 to 24 hrs by LC-MS analysis; assay type: ADME, organism-based; details: in vivo; procedure, shortened: as §1
[8] = Cmax in BALB/c mouse lung at 100 mg/kg administered via oral gavage after 0.25 to 24 hrs by LC-MS analysis; assay type: ADME, organism-based; parameters: dose 100 mg/kg, route oral; procedure, shortened: as §1
[9] = system: Mycobacterium tuberculosis; assay: Antimycobacterial activity against Mycobacterium tuberculosis H37Rv infected in BALB/c mouse model assessed as reduction in CFU counts in lung at 200 mg/kg administered daily via oral gavage for 5 days per week measured after 28 days post dosage relative to control; assay type: functional
Procedure, shortened: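 Bactericidal-dose model in aerosol-infected BALB/c mice given 25, 50, 100 or 200 mg/kg orally in 0.5% carboxymethylcellulose in water for 4 weeks. Lung CFU compared with the count at treatment initiation; survival also recorded.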

[10] = system: Mycobacterium tuberculosis; assay: Antimycobacterial activity against Mycobacterium tuberculosis H37Rv infected in BALB/c mouse model assessed as reduction in CFU counts in lung at 100 mg/kg administered daily via oral gavage for 5 days per week measured after 14 days post dosage relative to control; assay type: functional
Procedure, shortened: (§3)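 Female BALB/c mice, 4-6 weeks old, aerosol-infected with H37Rv (about 10^3 CFU); five mice taken on day 1 for lung implantation CFU. From day 1, 12.5, 25, 50 or 100 mg/kg in 0.5% carboxymethylcellulose by daily oral gavage, 5 days/week. Ethambutol 100 mg/kg as positive control, untreated infected mice as negative, 5 mice per group. Lung homogenates plated on 7H11 selective agar on days 14 and 28.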

[11] = Mean residence time (last) in BALB/c mouse lung at 100 mg/kg administered via oral gavage by LC-MS analysis; assay type: ADME, organism-based; procedure, shortened: as §1
[12] = AUMClast in BALB/c mouse lung at 100 mg/kg administered via oral gavage after 0.25 to 24 hrs by LC-MS analysis; assay type: ADME, organism-based; details: in vivo; procedure, shortened: as §1
[13] = AUClast in BALB/c mouse plasma at 100 mg/kg administered via oral gavage after 0.25 to 24 hrs by LC-MS analysis; assay type: ADME, organism-based; parameters: dose 100 mg/kg, time 0.25-24 hr, route oral; procedure, shortened: as §1
[14] = system: Mycobacterium tuberculosis; assay: Antimycobacterial activity against Mycobacterium tuberculosis H37Rv infected in BALB/c mouse model assessed as protection against mouse mortality at 12.5 to 100 mg/kg administered daily via oral gavage for 5 days per week measured after 14 to 28 days post dosage; assay type: functional, organism-based
[15] = Cmax in BALB/c mouse plasma at 100 mg/kg administered via oral gavage after 0.25 to 24 hrs by LC-MS analysis; assay type: ADME, organism-based; parameters: dose 100 mg/kg, route oral; procedure, shortened: as §1
[16] = Tmax in BALB/c mouse lung at 100 mg/kg administered via oral gavage after 0.25 to 24 hrs by LC-MS analysis; assay type: ADME, organism-based
Procedure, shortened: (§4)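 Female BALB/c mice (20 g) got a single 100 mg/kg oral gavage dose. Three animals were sacrificed per time point at 0, 0.25, 0.5, 1, 2, 4, 8 and 24 h. Cardiac blood was spun at 12 000g, 4 °C for plasma. Lungs were bead-beaten in water and the supernatant taken. Both matrices were quantified by LC-MS/MS with an indole-2-carboxamide internal standard. Parameters came from noncompartmental analysis.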

[17] = system: Mycobacterium tuberculosis; assay: Antimycobacterial activity against Mycobacterium tuberculosis H37Rv infected in BALB/c mouse model assessed as reduction in CFU counts in lung at 100 mg/kg administered daily via oral gavage for 5 days per week measured after 28 days post dosage relative to control; assay type: functional; procedure, shortened: as §3
[18] = Tmax in BALB/c mouse plasma at 100 mg/kg administered via oral gavage after 0.25 to 24 hrs by LC-MS analysis; assay type: ADME, organism-based; procedure, shortened: as §4

SMILES	MIC90 [1]	further results
CN1C2CCCC1CC(NC(=O)c1cc3c(Cl)cc(Cl)cc3[nH]1)C2 (stereo not drawn)	10.9 µM (≈ 3.99 µg/mL)	
CC(C)=CCC/C(C)=C/CNC(=O)c1cc2c(F)cc(F)cc2[nH]1	> 192 µM	
Cc1cccc2cc(C(=O)NC3CCCCCC3)[nH]c12	30 µM (≈ 8.11 µg/mL)	
Cc1ccc2[nH]c(C(=O)NC3CCCCCCC3)cc2c1	0.88 µM (≈ 0.25 µg/mL)	
Cc1ccc2cc3c(ccc4ccccc43)c3c2c1CC3 [3-METHYLCHOLANTHRENE]		Activity [2]: Active
C[C@@H](NC(=O)c1cc2c(F)cc(F)cc2[nH]1)C1CCCCC1	13 µM (≈ 3.98 µg/mL)	
Cc1cc(C)c2cc(CNC(=O)C3CCCCCC3)[nH]c2c1	54 µM (≈ 16.1 µg/mL)	
COc1cc(OC)c2cc(C(=O)NC3CCCCCC3)[nH]c2c1	3.2 µM (≈ 1.01 µg/mL)	
CCCCCCCNC(=O)c1cc2c(Cl)cc(Cl)cc2[nH]1	> 300 µM	
C[C@@H](NC(=O)c1cc2c(Cl)cc(Cl)cc2[nH]1)C1CCCCC1	5.9 µM (≈ 2 µg/mL)	
C[C@@H]1[C@@H](NC(=O)c2cc3c(F)cc(F)cc3[nH]2)C[C@H]2C[C@@H]1C2(C)C	0.19 µM (≈ 0.0632 µg/mL)	
CC1(C)CCC(NC(=O)c2cc3c(Cl)cc(Cl)cc3[nH]2)CC1		AUMClast [3]: 36.4 hr.hr.ug/ml; Drug uptake [4]: Active; Activity [5]: Active; MRT last [6]: 6.47 h; AUClast [7]: 18.1 µg·h/g; Cmax [8]: 1300 ng/g; Activity [9]: inactive; Activity [10]: 0.45 log10CFU; MRT last [11]: 8.3 h; AUMClast [12]: 150 hr2.ug/g; AUC(0-t) [13]: 5620 ng·h/mL; Activity [14]: Active; Cmax [15]: 670 ng/mL; Tmax [16]: 2 h; Activity [17]: 1.08 log10CFU; Tmax [18]: 2 h
Cc1cc(C)c2cc(C(=O)NC3CCCCCCC3)[nH]c2c1	0.013 µM (≈ 0.00388 µg/mL)	
O=C(NC1CCC2(CCCCC2)CC1)c1cc2c(F)cc(F)cc2[nH]1	0.003 µM (≈ 0.00104 µg/mL)	Drug uptake [4]: Not Active; Activity [5]: inactive
Cc1cc(C)c2cc(CNC3CCCCCCC3)[nH]c2c1	0.31 µM (≈ 0.0882 µg/mL)	
Cc1ccc2cc(C(=O)NC3CCCCCCC3)[nH]c2c1	0.11 µM (≈ 0.0313 µg/mL)	
Nc1ccc2[nH]c(C(=O)NC3CCCCCCC3)cc2c1	80 µM (≈ 22.8 µg/mL)	
O=C(NC12CC3CC(CC(C3)C1)C2)c1cc2ccc(Br)cc2[nH]1	0.042 µM (≈ 0.0157 µg/mL)	
Cc1cccc2cc(C(=O)NC3CCCCCCC3)[nH]c12	3.5 µM (≈ 0.995 µg/mL)	
Cc1cc(C)c2[nH]c(C(=O)NC3CCCCCCC3)cc2c1	0.21 µM (≈ 0.0627 µg/mL)	
CC1(C)[C@@H]2CC[C@@H](CNC(=O)c3cc4c(Cl)cc(Cl)cc4[nH]3)[C@H]1C2	175 µM (≈ 63.9 µg/mL)	
